# Where “and” joins values, the source holds several entries; their conditions need not be identical. Equal entries are not always repeated.
# Experiments:
# MT4 [1] = test: Inhibitory concentration for cytopathicity of HIV-1 (HTLV-111B) in MT-4 cells; format: functional, cell-based, Homo sapiens
# Method in brief: (§1)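 MT-4 cells infected with HIV-1 (HTLV-IIIB) or HIV-2 (LAV-2ROD) at 100–500-fold the dose infecting 50% of cells, then cultured with compound. Protection from cytopathicity gives the IC50 (50% inhibitory concentration). Means of at least three experiments.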
# HuT78 [2] = test: Compound was tested for reduce the number of gaint cells in HIV-2 infected HUT-78 cells cocultured with MOLT -4 cells; format: functional, cell-based, Homo sapiens
# Method in brief: (§2)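 HUT-78 cells persistently infected with HIV-1 or HIV-2 cocultured with uninfected MOLT-4 (CD4+) cells alongside compound. Syncytium formation and bystander-cell destruction assessed by flow cytometry. IC50 taken as the concentration cutting giant-cell number by 50%.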
# MT-4 (human) = test: Inhibitory index of HIV-1 binding to MT-4 cells was determined at a concentration of 25 ug/mL
# CCRF-CEM = test: Inhibitory concentration for cytopathicity of HIV-1 (HTLV-111B) in CEM cells; format: functional, cell-based, Homo sapiens
# Method in brief: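 CEM cells infected with HIV-1 (HTLV-IIIB) and cultured with compound. Protection from cytopathicity measured by XTT tetrazolium viability assay. IC50 is the concentration giving 50% inhibition. Means of two to four experiments.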
# [3] = Compound was tested for percent of OKT4A positive cells stained with normal mouse IgG-FITC at a concentration of 100 ug/ml; format: functional
# Method in brief: (§3)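 MT-4 cells, 200 000 in 100 µL PBS, exposed to compound for 10–20 s at 20 °C, then stained with anti-OKT4A-FITC for 20 min at 4 °C. Cells washed, fixed in 0.37% formaldehyde and analysed by cytofluorometry. Positive cells are those brighter than control cells stained with normal mouse IgG-FITC, which monitors nonspecific labelling.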
# HuT78 [4] = test: Compound was tested for reduce the number of gaint cells in HIV-1 infected HUT-78 cells cocultured with MOLT -4 cells; format: functional, cell-based, Homo sapiens; method in brief: as §2
# MT4 [5] = test: Inhibitory index for OKT4A mAb binding inhibition in MT-4 cells was determined at a concentration of 4 ug/ml; format: functional, Homo sapiens
# Method in brief: (§4)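 MT-4 cells, 200 000 in 100 µL PBS, exposed to compound for 10–20 s at 20 °C, stained with anti-OKT4A-FITC for 20 min at 4 °C, washed, formaldehyde-fixed and read by flow cytometry. Index = 1 − (MF with compound − MF IgG-FITC control)/(MF OKT4A only − MF IgG-FITC control), from mean fluorescence intensity.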
# MT4 [6] = test: Inhibitory index for OKT4A mAb binding inhibition in MT-4 cells was determined at a concentration of 20 ug/ml; format: functional, Homo sapiens; method in brief: as §4
# MT4 [7] = test: Inhibitory index for OKT4A mAb binding inhibition in MT-4 cells was determined at a concentration of 0.16 ug/ml; format: functional, Homo sapiens; method in brief: as §4
# MT4 [8] = test: Inhibitory index for OKT4A mAb binding inhibition in MT-4 cells was determined at a concentration of 100 ug/ml; format: functional, Homo sapiens; method in brief: as §4
# MT4 [9] = test: Inhibitory concentration for cytopathicity of HIV-2 (LAV-2ROD) in MT-4 cells; format: functional, cell-based, Homo sapiens; method in brief: as §1
# [10] = Compound was tested for percent of OKT4A positive cells stained with normal mouse IgG-FITC at a concentration of 4 ug/mL; format: functional; method in brief: as §3
# [11] = Compound was tested for percent of OKT4A positive cells stained with normal mouse IgG-FITC at a concentration of 0.16 ug/ml; format: functional; method in brief: as §3
# [12] = Compound was tested for percent of OKT4A positive cells stained with normal mouse IgG-FITC at a concentration of 20 ug/ml; format: functional; method in brief: as §3
# [13] = Compound was tested for percent of OKT4A positive cells stained with normal mouse IgG-FITC at a concentration of 0.8 ug/ml; format: functional; method in brief: as §3
# MT4 [14] = test: Inhibitory concentration for cell viability in mock-infected MT-4 cells; format: functional, cell-based; conditions: Homo sapiens
# Method in brief: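 MT-4 cells mock-infected and cultured with compound. Viability measured by MTT tetrazolium colorimetric read-out. Value is the 50% cytotoxic concentration. MT-4 data are means of at least three experiments.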
# MT4 [15] = test: Inhibitory index for OKT4A mAb binding inhibition in MT-4 cells was determined at a concentration of 0.8 ug/ml; format: functional, Homo sapiens; method in brief: as §4
smiles,measurement,setting,value
O=C(O)C1=CC(=C(c2ccc(O)c(C(=O)O)c2)c2ccc(O)c(C(=O)O)c2)C=CC1=O [AURINTRICARBOXYLIC ACID],IC50,MT4 [1],1.1 µg/mL and 0.5 µg/mL
same,IC50,"HuT78 [2]; Homo sapiens, HuT78, read-out: IC50",4 µg/mL
same,IC50,HuT78 [2]; hut78,4 µg/mL
same,Inhibitory index,MT-4 (human),0.99
same,IC50,"CCRF-CEM; Homo sapiens, CCRF-CEM, read-out: IC50",2.1 µg/mL
same,IC50,CCRF-CEM; ccrf-cem,1.2 µg/mL
same,Activity,[3],2.7
same,IC50,HuT78 [4],4 µg/mL
same,Activity,MT4 [5],0.91
same,Activity,MT4 [6],0.98
same,Activity,MT4 [7],0
same,Activity,MT4 [8],0.97
same,IC50,"MT4 [9]; Homo sapiens, MT4, read-out: IC50",0.85 µg/mL
same,IC50,MT4 [9]; mt4,1.3 µg/mL
same,Activity,[10],9.2
same,Activity,[11],99.5
same,Activity,[12],1.8
same,Activity,[13],99.2
same,IC50,MT4 [14],280 µg/mL
same,Activity,MT4 [15],0.26
